Test results: PubChem BioAssay AID651775 (Broad Institute, 2012)

test system: SK-MEL-5 TRPM1 promoter luciferase, 24 h; test: activators of MITF-driven TRPM1 promoter, dose response, cell-based, SK-MEL-5, luciferase, dry powder (AID 651775)
Method in brief: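 Assay system: TRPM1 promoter-luciferase reporter stably expressed in SK-MEL-5 melanoma cells; Medium: DMEM without phenol red, 10% heat-inactivated FBS; Schedule: compound added day after seeding, 24 h exposure at 37 °C; Detection: SteadyGlo luminescence, read after 5 min at room temperature.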

Compound | AC40 [nM]
c1ccc(-c2ccc(-c3cnc4n3CCCCC4)cc2)cc1 | 2290
O=C(Oc1ccc2ccccc2c1Cl)N1CCCCCC1 | 113
CC(=O)Nc1nnc(COc2ccc(Cl)cc2)s1 | 589
CC(C)(C)C(=O)N1CCN(c2nc3ccccc3s2)CC1 | 912
Fc1ccccc1COc1ccc(C(=S)N2CCCC2)cc1 | 1320
COc1ccc(C(=O)NCCn2ccc3ccccc32)cc1 | 531
CCCN(CCC)c1ncnc2c1cnn2-c1ccc(OC)cc1 | 39
Cc1cc2ncc(-c3ccc(Cl)cc3)c(N)n2n1 | 1770
Cc1ccc(C(=O)Nc2cccc(O)c2)cc1S(=O)(=O)N1CCCCCC1 | 1010
O=C(NCCc1cccs1)c1ccc(Cl)c(Cl)c1 | 615
COc1ccc(NC(=O)c2ccc3[nH]c(C)c(C)c3c2)cc1 | 1930
COC(=O)C(C)N1C(=O)S/C(=C/c2cc(C)n(C(C)C)c2C)C1=O (stereo not drawn) | 541
C/C(=N\OCc1ccc(C#N)cc1)c1ccc(S(=O)(=O)N(C)C)cc1 | 7800
O=C(Nc1cccc(F)c1)NC1CCCCCCC1 | 984
C=CCNc1nc(-c2ccc(Cl)cc2)cs1 | 219
c1ccc2c(Nc3nnc(-c4ccncc4)s3)cccc2c1 | 1130
c1ccc(CSc2ccc(-c3ccc4c(c3)OCO4)nn2)cc1 | 974
Cc1nn2c(-c3ccccc3)ccnc2c1-c1ccccc1 | 824
CCN(CC)c1ccc(Nc2nc(-c3cccnc3)cs2)cc1 | 515
COc1cc(/C=N/O)ccc1OCc1ccccc1Cl | 180
COc1cccc(NC(=O)C(=O)NCCC2CCCCN2S(=O)(=O)c2cccs2)c1 (stereo not drawn) | 2070
Cc1ccc(NC(=O)c2ccc3ccccc3n2)cc1S(=O)(=O)N(C)C | 462
CSc1nc2ccc(NC(=O)c3cccs3)cc2s1 | 465
